The inhibition is the change of the read-out against control, counted positive when it falls. Read a high inhibition as strong suppression.

Series [1] is filed under the species Rattus norvegicus. In words: The compound was tested for the inhibition of lipid peroxidation in rat liver microsomes induced by [Fe2+] at a concentration of 10E-5 M. It counts as functional. The method in brief: (§1)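 Liver microsomes from 24 h-fasted Wistar rats (8000g then 105000g pellet, in 0.15 M KCl, protein by Lowry). 1 mL mix: 83.5 mM KCl, 37.2 mM Tris-HCl pH 7.4, 10 μM FeSO4, 2 mg microsomal protein, compound in 0.01 mL DMF. 37 °C for 20 min. TBA-reactive material read at 532 nm after n-BuOH/pyridine extraction. Reported against vehicle control.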

The nature of series [2]: Partition ratio obtained from HPLC analysis. It counts as ADME.
For series [3], the species on record is Rattus norvegicus. The series is described as follows: The compound was tested for the inhibition of lipid peroxidation in rat liver microsomes induced by [Fe3+] at a concentration of 10E-5 M. It is filed as functional. The method in brief:
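Fasted Wistar rat liver microsomes, 2.0 mg protein in 1 mL of 83.5 mM KCl/37.2 mM Tris-HCl pH 7.4. Peroxidation started with 1 mM ADP, 10 μM FeCl3 and 0.02 mM NADPH. Compound added in 0.01 mL DMF. 37 °C for 20 min, stopped on ice. Malondialdehyde measured as TBA-reactive material: 95 °C for 20 min, butanol/pyridine extract, A532. Compared with vehicle control.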
In general terms: Liver microsomes are vesicles of endoplasmic reticulum, rich in cytochrome P450 enzymes.

The species named for series [4] is Rattus norvegicus. In words: The compound was tested for the stimulation of lipid peroxidation in rat liver microsomes induced by [Fe2+] at a concentration of 10E-5 M. It is filed as functional. In short, it runs like this:
as §1

`CCCCCCCCCCCCCCC(=O)COC1=C(O)C(=O)OC1C(O)CO` (centres undefined): the inhibition was determined as 33% in the series filed under Rattus norvegicus [1] and 65% in the series listed under Rattus norvegicus [3]. In addition, in series [2], the “k'” value is 4.33.
Take `CCCCCCCCOC1=C(O)C(=O)OC1C(O)CO` (centres undefined): the inhibition was found to be 9% in the series filed under Rattus norvegicus [1] and 40% in the series listed under Rattus norvegicus [3]. Besides, in series [2], the “k'” value is on record as 0.62.
Regarding `CCCCCCCCCCOC(=O)COC1=C(O)C(=O)OC1C(O)CO` (centres undefined), the inhibition in the series listed under Rattus norvegicus [1] turned out to be 31%.
For the compound `CCCCCCCCOC1=C(O)OC(C(O)CO)C1=O` (centres undefined), the “k'” value in series [2] is given as less than 0.2. Further, the inhibition in the series filed under Rattus norvegicus [3] worked out at 20%.
Regarding `CCCCCCC(=O)COC1=C(O)C(=O)OC1C(O)CO` (centres undefined), the inhibition in the series filed under Rattus norvegicus [1] was determined as 20%; in the series filed under Rattus norvegicus [3], 27%. Also, the “k'” value in series [2] is reported as 0.24.
Consider `CCCCCCCCCCOC1=C(O)C(=O)OC1C(O)CO` (centres undefined), for which the inhibition in the series listed under Rattus norvegicus [1] came to 44%; in the series listed under Rattus norvegicus [3], 91%. Besides, the “k'” value in series [2] came out at 1.27.
Regarding `CCCCOC(=O)COC1=C(O)OC(C(O)CO)C1=O` (centres undefined), the inhibition in the series filed under Rattus norvegicus [3] turned out to be 10%.
Take `CCCCCCCCCCCCCCCCCCOC1=C(O)C(=O)OC1C(O)CO` (centres undefined): the inhibition was 7% in the series listed under Rattus norvegicus [1] and 45% in the series listed under Rattus norvegicus [3]. The “k'” value in series [2] turned out to be 17.34.
As to `CCCCCCCCCCC(=O)COC1=C(O)C(=O)OC1C(O)CO` (centres undefined), the inhibition in the series filed under Rattus norvegicus [1] was determined as 44%; in the series filed under Rattus norvegicus [3] it was 88%. Also, in series [2], the “k'” value was determined as 1.14.
Take `CC(=O)COC1=C(O)C(C2COC(C)(C)O2)OC1=O` (centres undefined): in series [2], the “k'” value is reported as less than 0.1. Moreover, in the series filed under Rattus norvegicus [3], the inhibition amounted to 2%.
On to `O=C1OC(C(O)CO)C(OCc2cccnc2)=C1O` (centres undefined), for which the “k'” value in series [2] was less than 0.1. Also, the inhibition in the series filed under Rattus norvegicus [3] was 2%.
For `CCCCCCCCCCCCOC1=C(O)C(=O)OC1C(O)CO` (centres undefined), the inhibition worked out at 34% in the series listed under Rattus norvegicus [1] and 88% in the series filed under Rattus norvegicus [3]. Moreover, in series [2], the “k'” value is listed as 2.49.
For the compound `CCCCCCCCCCCCCCCCC(=O)COC1=C(O)C(=O)OC1C(O)CO` (centres undefined), the inhibition in the series listed under Rattus norvegicus [1] was determined as 28%; in the series filed under Rattus norvegicus [3], 43%. For the same compound, the “k'” value in series [2] is reported as 8.26.
With `CCCCCCCCCCCCCCOC1=C(O)C(=O)OC1C(O)CO` (centres undefined), the values for the inhibition in the series filed under Rattus norvegicus [1] and in the series listed under Rattus norvegicus [3] were 30% and 81%, respectively. In series [2], the “k'” value is 4.78.
On the same counts, the results for `CCCCCCCCCCCCCCCCCCOC1=C(O)[C@@H](C(O)CO)OC1=O` (some centres undefined) are 29%, 88% and 1.13.
Turning to `CCCCCCCCCCCCCCCCC(=O)COC1=C(O)OC(C(O)CO)C1=O` (centres undefined), the “k'” value in series [2] was found to be 0.45. Moreover, in the series listed under Rattus norvegicus [3], the inhibition came out at 55%.
Turning to `CCCCCCCCCCCCCCCCOC1=C(O)C(=O)OC1C(O)CO` (centres undefined), the inhibition in the series listed under Rattus norvegicus [1] came out at 21%; in the series listed under Rattus norvegicus [3], 74%. Further, the “k'” value in series [2] was 9.09.
On the same counts, the results for `CCCCCCCCC(=O)COC1=C(O)C(=O)OC1C(O)CO` (centres undefined) are 33%, 64% and 0.55.
As for `CCCCCCCCCCCCOC1=C(O)OC(C(O)CO)C1=O` (centres undefined), the “k'” value in series [2] came to 0.63. The compound further showed an inhibition in the series filed under Rattus norvegicus [3] of 83%.
In the series filed under Rattus norvegicus [3], `CCCCCCCCCCOC1=C(OCCCCCCCCCC)C(C(O)CO)OC1=O` (centres undefined) returned an inhibition of 2%.
Consider `O=C1O[C@H]([C@@H](O)CO)C(O)=C1O` [ASCORBIC ACID], for which, in the series filed under Rattus norvegicus [4], the Stimulation is 72%. Also, the “k'” value in series [2] is less than 0.1.
Consider `CCCCCCCCCCCCC(=O)COC1=C(O)C(=O)OC1C(O)CO` (centres undefined), for which the inhibition is 30% in the series filed under Rattus norvegicus [1] and 81% in the series filed under Rattus norvegicus [3]. Further, in series [2], the “k'” value is 2.25.

The record behind these values is ChEMBL document CHEMBL1125930, “3-O-alkylascorbic acids as free-radical quenchers: synthesis and inhibitory effect on lipid peroxidation” (J Med Chem, 1991).
